# Experimental data published in PubChem BioAssay AID651572 (The Scripps Research Institute Molecular Screening Center, 2012).
# Out of some 360,000 compounds screened, about 950 (0.26%) were called active. Many of the other results were omitted from the sample, so actives are more common in it than they were. Values without a mark were called inactive.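 How the source made its calls: active means inhibition above a per-plate limit, mean inhibition of low control wells plus 3 SD (cut at about 25% in these data); inactive means the rest.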
# Molecular target: ADP-ribosylation factor GTPase-activating protein 1 (Rattus norvegicus) (UniProt Q62848)
# Assay: inhibitors of rat ARFGAP1 GAP activity, primary screen, biochemical, fluorescence polarization, GDP tracer (AID 651572);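 further: 0% = DMSO wells with enzyme and 100% = wells lacking Arfgap1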
# Settings: Arfgap1-stimulated ARF1 GTP hydrolysis, GDP FP detection; at 16.5 µM; hits give high values
# How it was run: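 Material: rat Arfgap1 GAP domain (His6, aa 1-136), purified enzyme. Also added: human ARF1(Δ1-17)-GTP substrate. Compound dosing: 16.5 µM single point, 1.26% DMSO. Timing: enzyme reaction 120 min at 25 °C after 20 min preincubation. Signal: GDP detection by fluorescence polarization. Read-out basis: percent inhibition of GAP-stimulated GDP formation, scaled between DMSO and no-Arfgap1 medians.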
# ADP-ribosylation factor GTPase-activating protein 1 (Rattus norvegicus), sequence (Q62848 1-136 limits assumed): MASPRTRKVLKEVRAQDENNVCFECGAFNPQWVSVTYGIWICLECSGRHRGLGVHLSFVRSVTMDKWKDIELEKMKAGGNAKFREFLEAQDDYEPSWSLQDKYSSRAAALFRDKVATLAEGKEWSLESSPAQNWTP
row,SMILES,inhibition
1,CCOC(=O)Cn1c2c(n(-c3ccc(F)cc3)c1=O)C=C(c1ccccc1)[C@@H](C)C(C(=O)N(C)C1CCCCC1)=C2,-3.57%
2,COC(=O)C(C(=O)OC)c1ccccc1NS(=O)(=O)c1cccc2ccccc12,-11.2%
3,CCO[C@@H]1OC(C(N)=O)=C[C@H](c2ccc(Br)cc2)[C@H]1CCCO,37% (active)
4,COc1ccc(Cl)cc1NC(=O)CN1CCN(C(=O)N2CCOCC2)CC1,15%
5,COc1ccc(NC(=S)NCc2cccs2)c(OC)c1,7.24%
6,CCOC(=O)c1ccc(NC(=O)c2c(NCc3ccccc3)[nH]c(=O)[nH]c2=O)cc1,-10.9%
7,COC(=O)C1=C(C)N(Cc2cccc(C(F)(F)F)c2)C(=NCc2cccc(C(F)(F)F)c2)NC1c1ccccc1C(F)(F)F (stereo unspecified),18.5%
8,O=S(=O)(c1cccs1)N1CCCc2nc(-c3ccc(Br)cc3)ccc21,-3.29%
9,COC(=O)c1ccc(CN2C(=O)[C@]3(OCCC=C[C@H]3C)c3c(Br)cccc32)cc1,13.2%
10,Cc1ccccc1C(=O)N[C@H](C(=O)N1CCC[C@H]1C(=O)NCc1ccccc1)C(C)C,-4.95%
11,N#Cc1cccc(C(=O)NCC2CCN(C(=O)C(=O)c3cc4ccccc4o3)CC2)c1,8.35%
12,C#CCNC(=O)C1=C[C@@H](c2ccccc2)[C@H](CCCO)[C@@H](OCC)O1,0.84%
13,C[C@H](O)[C@@H]1CN2CCc3ccc(-c4ccc5c(c4)OCO5)cc3[C@@H]2C[C@@H]1N(C)C(=O)C1CCCCC1,-7.53%
14,COc1cccc(NC(=O)N(C)C[C@@H]2OCc3cn(nn3)CCCC(=O)N([C@@H](C)CO)C[C@H]2C)c1,2.11%
15,COC(=O)c1c(-c2ccc(OC)cc2)c2c(c3c4cc(OC)ccc4n(S(=O)(=O)c4ccc(F)cc4)c13)C(=O)N(C)C2,-3.49%
16,C=CC[C@]12C[C@@]3(O[C@H](c4ccc(C(F)(F)F)cc4)N=C3C[C@H](c3ccc(OC)cc3)[C@H]1C)N(C1CCN(Cc3ccccc3)CC1)C2=O,4.67%
17,CC(C)(C)C(c1nc2ccccc2[nH]1)n1c(Cc2csc3ccccc23)nc2ccccc21 (stereo unspecified),0.81%
18,OC(COc1cccc(OCC(O)CN2CCCC2)c1)CN1CCCC1 (stereo unspecified),28.2% (active)
19,COCCCNc1ccn2nc(-c3ccc(CC(C)C)cc3)cc2n1,12.8%
20,CN(C)CCNC(=O)c1cccc(-c2cnc3c(NC=O)cc(-c4cccc(C(F)(F)F)c4)cn23)c1,5.54%
21,COc1ccc(-n2nc3c(N4CCC(C(=O)NCc5ccccc5)CC4)nnc(C)c3c2C)cc1,26.9% (active)
22,CCN1C(=O)N[C@@H]2C[C@H](C(=O)N3CCCC3)[C@H](C)[C@H](c3ccccc3)C[C@@H]21,-0.64%
23,COc1ccc(-c2ccccc2C2Cc3nnccc3CN2C(=O)Nc2ccccc2)cc1 (stereo unspecified),0.85%
24,O=C(CN1CCN(c2ccc(Cl)cc2)CC1)NCc1cccs1,-5.05%
25,O=C(Nc1c(Cl)c(C2CC2)nn1-c1ccccc1)C(Cl)(Cl)Cl,1.34%
26,COCCNC(=S)N(C)[C@H]1C[C@H]2c3[nH]c4ccccc4c3CCN2C[C@H]1[C@H](C)O,8.23%

row,SMILES,inhibition
1,COc1ccc(SSc2ccc(OC)cc2C(=O)O)c(C(=O)O)c1,-0.05%
2,CC(C)(C)NC(=O)CSc1nnc(NC(=O)CCc2ccccc2)s1,0.73%
3,Clc1cccc2c1C1CC2CCN1Cc1ccccc1 (stereo unspecified),1.92%
4,NC(=O)c1ncn([C@@H]2O[C@H](C(=O)O)[C@@H](O)[C@H]2O)n1,-10.5%
5,O=C(O)CCn1c(SCc2cc(=O)n3ccccc3n2)nc2ccsc2c1=O,9.88%
6,c1ccc(-c2cc(-c3nnc4sc(-c5ccccn5)nn34)[nH]n2)cc1,37.4% (active)
7,Fc1ccc(-c2ccc(-c3nn4c(-c5ccco5)nnc4s3)o2)cc1,3.63%
8,COC(=O)[C@]12C[C@H](CC(=O)NCc3ccc(OC)c(OC)c3)C(=O)N(Cc3ccccc3)C1=C[C@H](C(C)C)O[C@@H]2C1CC1,1.55%
9,O=C1[C@@H](c2ccccc2)[C@@H](c2ccccc2)N1c1ccccc1,-3.37%
10,Nc1ncnc2c1ncn2[C@@H]1O[C@H](C(=O)N[C@@H](CCc2ccccc2)C(=O)N2CCCN(Cc3cccs3)CC2)[C@@H](O)[C@H]1O,-6.61%
11,CCCCCCCCN1C(=O)[C@@H](CC(=O)NCc2ccc(C)o2)C[C@@]2(C(=O)OC)C1=C[C@H](C(C)(C)C)O[C@@H]2C,13.1%
12,CCOC(=O)C1CCN(C(c2cc3cc(C)cc(C)c3[nH]c2=O)c2nnnn2C2CCCCC2)CC1 (stereo unspecified),38.1% (active)
13,CN1C(=O)C(Br)(Br)CC1c1cccnc1 (stereo unspecified),15.5%
14,COc1cc(C2C(C(=O)c3ccco3)=C(O)C(=O)N2c2cc(C)on2)ccc1OCc1ccccc1 (stereo unspecified),-0.46%
15,Nc1nc2c(ncn2[C@@H]2O[C@H](C(=O)N[C@@H](Cc3ccccc3)C(=O)NCc3ccccc3)[C@@H](O)[C@H]2O)c(=O)[nH]1,-1.71%
16,OC(COc1ccc(CN2CCSCC2)cc1)CN1CCCCC1 (stereo unspecified),-6.07%
17,O=C(CCc1ccccc1)Nc1nn[nH]n1,11.2%
18,C[C@H]1[C@H](c2ccccc2)Oc2cc(Br)ccc2S(=O)(=O)N1Cc1cccc(F)c1,-1.97%
19,C[C@H](CO)N1C[C@H](C)[C@@H](CN(C)C(=O)Nc2ccccc2F)OCc2cn(nn2)CCCC1=O,5.05%
20,C[C@H](O)[C@@H]1C(=O)N2CCc3c([nH]c4c(-c5ccc6c(c5)OCO6)cccc34)[C@@H]2C[C@@H]1N(C)C(=O)c1ccco1,1.71%
21,COc1cccc(CNC(=O)[C@H]2CCCN2C(=O)[C@H]2CCCN2C(=O)c2cc(F)cc(F)c2)c1,9.87%
22,COC(=O)C1=C(C)N(Cc2ccccc2C(F)(F)F)C(=NCc2ccc(OC)cc2)NC1c1cccc(C(F)(F)F)c1 (stereo unspecified),10.9%
23,CCc1ccc(C2=CC(=O)CC(C)(C)C2=O)cc1,5.54%
24,CCN(CC)c1ccc(NC(=O)CN2CCN(c3ccccn3)CC2)cc1,45.5% (active)
25,O=C(C(=O)N1CCC(CNS(=O)(=O)Cc2ccccc2)CC1)c1cc2ccccc2o1,10.3%
26,Brc1ccc(COCCc2cn(Cc3ccccc3)c3ccccc23)cc1,10.9%

row,SMILES,inhibition
1,COC(=O)[C@]12C[C@H](CC(=O)NCCC(C)C)C(=O)N(CCc3ccc(OC)c(OC)c3)C1=C[C@H](C(C)(C)C)O[C@@H]2C,6.73%
2,Cc1ccc2nc(-c3ccc(CN4CCC(n5cc(-c6ccccc6)[nH]c5=O)CC4)cc3)c(-c3ccccc3)nc2c1,8.03%
3,O=S1(=O)c2c(cccc2N2CCCC2)O[C@H](COCc2ccccc2)CN1C1CC1,-15.6%
4,O=C(NC1CCCCC1)c1ccc(CNc2c(N3CCOCC3)c(=O)c2=O)cc1,26.4% (active)
5,COc1ccc(C(CNC(=O)c2ccc(S(=O)(=O)Nc3ccccc3C)cc2)N2CCOCC2)cc1 (stereo unspecified),-2.87%
6,COc1cccc(CNc2nc(NCc3cccs3)nc3ccsc23)c1,2.65%
7,O=C(/C=C/c1cn(-c2ccccc2)nc1-c1ccc2c(c1)OCCO2)NCCCN1CCOCC1,25.8% (active)
8,CC[C@H](C)[C@H]1CNC(=O)C(=O)N1CC1CCN(CCc2ccc(OC)c(OC)c2)CC1,4.8%
9,Nc1[nH]c(C(=O)c2ccc(Br)cc2)c(-c2ccc3c(c2)OCO3)c1C(=O)NCCc1c[nH]c2ccccc12,15.2%
10,COc1ccc(CNC(=O)C2CCN(C(=O)c3ccco3)CC2)cc1,9.83%
11,COc1cccc(CNC(=O)[C@H]2CCCN2C(=O)[C@H]2CCCN2C(=O)c2ccc(F)cc2)c1,2.29%
12,O=C(Nc1cccc(-c2nc3ccccc3[nH]2)c1)c1ccc(C(=O)Nc2cccc(-c3nc4ccccc4[nH]3)c2)cc1,47.5% (active)
13,O=C(CCc1ccccc1)Nc1ncc([N+](=O)[O-])s1,29% (active)
14,Cc1cc(OC(=O)NCCc2ccc(F)cc2)ccc1F,17%
15,CCOC(=O)N1CCN(C(=O)C[C@H]2C[C@@]3(C(=O)OC)C(=C[C@H](C4CCCC4)O[C@@H]3C)N(Cc3ccccc3)C2=O)CC1,-0.91%
16,COC(=O)C1=C(C)N(Cc2cccc(C(F)(F)F)c2)C(=NCc2ccccc2)NC1c1ccccc1C(F)(F)F (stereo unspecified),18.8%
17,CCn1c(SCC(=O)N2CCCC2=O)nc2ccccc21,-1.54%
18,CCOc1ccccc1C(=O)N1CCC[C@@H]1C(=O)N1CCC[C@H]1C(=O)NCc1ccccc1,2.51%
19,O=C(NCc1ccc(F)cc1)C1CCC(CNc2c(N3CCOCC3)c(=O)c2=O)CC1 (stereo unspecified),2.8%
20,COc1cccc(CNc2ncc(-c3ccccc3)n2C)c1,-4.8%
21,O=C(NS(=O)(=O)c1cccs1)[C@H]1O[C@@H](n2ccc(=O)[nH]c2=O)[C@H](O)[C@@H]1O,1.8%
22,CC1CCN(S(=O)(=O)c2ccc3[nH]c(=O)ccc3c2)CC1,-6.93%
23,COc1cccc(CNc2nc(C(F)(F)F)nc3ccccc23)c1,27.8% (active)
24,CC[C@H](NC(=O)[C@H](Cc1ccccc1)NC(=O)[C@H]1O[C@@H](n2cnc3c(=O)[nH]c(N)nc32)[C@H](O)[C@@H]1O)c1ccccc1,10%
